Test results as given in PubChem BioAssay.
The source made the active and inactive calls.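 Rule for the calls, unless noted: active = viability at or under a set limit in both replicates, limit being median viability minus 3 SD (cut at about 48% in these data, passing the limit was not always enough); inconclusive = at or under the limit in just one replicate; inactive = at or above the limit in both replicates.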

Columns and labels:
[1] = reducers of endogenous Her2 protein level, primary screen, SKBR3 breast tumor cells, AlphaScreen, ATP viability (AID 461;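 active = Her2 level under about 52% in both replicate screens, with viability over 70% of control, limit read from the data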;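 for Her2 level: lower value means less Her2 protein in the cells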;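 for viability: percent of carrier control wells set as 100% viability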); settings: 18-24 h, measured here: SKBR3 viability, ATP luminescence, at 10 µM
[2] = target: Receptor tyrosine-protein kinase erbB-2 (Homo sapiens) (UniProt P04626); experiment: as above; settings: 18-24 h, at 10 µM, stronger effect = lower value
[3] = SK-BR-3 cell growth inhibitors, pilot screen, 24 h, human (AID 572;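 active = viability at or below 10% of carrier control in both of two separate runs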;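 note: compound exposure lasted between 18 and 24 h rather than exactly 24 h; 100% = carrier-treated control wells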); settings: SK-BR-3 viability, CellTiter-Glo luminescence, at 10 µM, stronger effect = lower value
[4] = HUVEC growth inhibition – cell-based, human, primary screen (AID 575;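 active = viability at or below 30% in both replicate assays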;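 note: 100% = median of untreated cell wells with 0.1% DMSO on each plate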); settings: HUVEC proliferation, CellTiter-Glo luminescence, 72 h; at 10 µM; stronger effect = lower value
Outline: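 System – primary HUVEC, no more than 12 passages · Medium – Low-serum (2% FBS) EBM, supplemented · Times – 72 h exposure, 37 °C, 5% CO2, 30 min RT equilibration · Measured by – luminescent ATP assay · Read-out – % viability relative to median vehicle-well signal on each plate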

[5] = growth inhibitors of H69AR lung tumor, primary screen, human, duplicate replicates (AID 580); settings: H69AR lung tumor cells viability, ATP luminescence, 72 h; at 10 µM; stronger effect = lower value;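 note: 100% = mean luminescence of untreated wells and 0% = no signal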
[6] = reversal of MRP1-mediated doxorubicin resistance, pilot screen, H69AR cells, doxorubicin co-treatment (AID 601;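 active = viability loss from added drug above about 55%, and viability with drug at most 40%, in both replicates, limit read from the data, passing the limit was not always enough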); settings: CellTiter-Glo, 72 h, at 10 µM; for differential viability (reversal): stronger effect = higher value
[7] = 384-well plate pilot, post-Golgi transport modulator project, inhibition of yeast transport mutant growth (AID 636; in the data active = inhibition above about 31%); settings: absorbance 615 nm, about 18 h, stronger effect = higher value
[8] = growth suppression of yeast trafficking mutant, preliminary HTS, modulators of trafficking downstream of Golgi apparatus project, 1536-format plate, OD 615 nm (AID 637; in the data active = inhibition above about 30%); settings: yeast transport mutant growth, absorbance 615 nm, 18 h; stronger effect = higher value
[9] = H69AR cells + 2 uM doxorubicin, measured here: viability with 2 uM doxorubicin, stronger effect = lower value
[10] = H69AR cells, compound alone cytotoxicity

Sequence of Receptor tyrosine-protein kinase erbB-2 (Homo sapiens) (P04626 whole entry, looked up): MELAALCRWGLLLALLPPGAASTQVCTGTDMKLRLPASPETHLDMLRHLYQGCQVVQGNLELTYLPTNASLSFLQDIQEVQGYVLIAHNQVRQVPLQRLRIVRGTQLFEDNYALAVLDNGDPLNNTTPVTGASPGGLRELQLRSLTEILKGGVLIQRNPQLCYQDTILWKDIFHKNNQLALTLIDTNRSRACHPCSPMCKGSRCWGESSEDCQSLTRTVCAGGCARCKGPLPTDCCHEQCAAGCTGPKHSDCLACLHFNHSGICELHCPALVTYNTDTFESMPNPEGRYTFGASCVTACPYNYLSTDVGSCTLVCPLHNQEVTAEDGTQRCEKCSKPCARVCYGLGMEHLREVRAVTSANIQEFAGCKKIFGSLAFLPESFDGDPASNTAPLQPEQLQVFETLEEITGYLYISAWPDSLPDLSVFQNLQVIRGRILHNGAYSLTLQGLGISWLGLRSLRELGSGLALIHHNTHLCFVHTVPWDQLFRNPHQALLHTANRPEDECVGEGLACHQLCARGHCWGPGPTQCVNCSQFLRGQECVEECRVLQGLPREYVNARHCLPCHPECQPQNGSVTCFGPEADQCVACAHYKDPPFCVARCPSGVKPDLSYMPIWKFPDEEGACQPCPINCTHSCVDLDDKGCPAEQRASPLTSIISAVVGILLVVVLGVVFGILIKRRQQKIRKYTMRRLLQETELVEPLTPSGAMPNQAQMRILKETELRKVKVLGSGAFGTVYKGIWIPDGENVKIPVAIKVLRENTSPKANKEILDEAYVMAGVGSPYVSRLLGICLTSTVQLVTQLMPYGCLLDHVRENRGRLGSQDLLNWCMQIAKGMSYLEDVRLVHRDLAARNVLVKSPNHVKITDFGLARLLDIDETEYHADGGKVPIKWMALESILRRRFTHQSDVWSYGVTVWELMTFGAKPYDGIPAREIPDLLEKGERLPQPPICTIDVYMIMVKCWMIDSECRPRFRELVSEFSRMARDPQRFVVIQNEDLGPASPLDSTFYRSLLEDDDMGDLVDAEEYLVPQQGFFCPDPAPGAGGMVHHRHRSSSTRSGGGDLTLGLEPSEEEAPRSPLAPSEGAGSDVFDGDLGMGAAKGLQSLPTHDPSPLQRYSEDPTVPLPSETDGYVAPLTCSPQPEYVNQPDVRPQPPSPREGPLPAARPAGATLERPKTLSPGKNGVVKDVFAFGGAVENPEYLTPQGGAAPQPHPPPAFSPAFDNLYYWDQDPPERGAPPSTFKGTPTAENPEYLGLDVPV

| SMILES | viability [1] | Her2 level [2] | viability [3] | viability [4] | viability [5] | differential viability (reversal) ([6]; H69AR cells + 2 uM doxorubicin) | viability [6, 9] | viability [6, 10] | inhibition [7] | inhibition [8] |
| --- | --- | --- | --- | --- | --- | --- | --- | --- | --- | --- |
| Cc1ccc(-n2cnnn2)c2cccnc12 | 95.5% | 92% (inactive) | 95.5% (inactive) | 72.1% (inactive) | 101% (inactive) | 7.82% (inactive) | 93.5% | 101% | -5.53% (inactive) | 4.83% (inactive) |
| Cc1cc(C)c2c(CC(=O)NCc3ccco3)coc2c1 | 94% | 81.5% (inactive) | 94% (inactive) | 71.3% (inactive) | 91.1% (inactive) | 1.32% (inactive) | 89.8% | 91.1% | -6.27% (inactive) | -6.03% (inactive) |
| CCc1cc(C(=O)OC)c(NC(=O)CCC(=O)O)s1 | 96.5% | 96% (inactive) | 96.5% (inactive) | 87.6% (inactive) | 107% (inactive) | 17.8% (inactive) | 89.1% | 107% | -2.53% (inactive) | 0% (inactive) |
| CC(C)C(=O)Nc1cccc(NC(=O)c2cccnc2)c1 | 102% | 98.5% (inactive) | 102% (inactive) | 107% (inactive) | 97.9% (inactive) | -1.67% (inactive) | 99.6% | 97.9% | -2.63% (inactive) | 4.1% (inactive) |
| COc1ccc(-c2cc(C(=O)Nc3ccc(C)cc3)no2)cc1 | 121% | 114% (inactive) | 121% (inactive) | 109% (inactive) | 99.1% (inactive) | 9.35% (inactive) | 89.7% | 99.1% | -3.11% (inactive) | 41% (active) |
| Cc1ccc(-n2nnnc2SCC(=O)c2cc(C)n(-c3cc(C)on3)c2C)cc1 | 91% | 83% (inactive) | 91% (inactive) | 88.5% (inactive) | 65.4% (inactive) | -28.2% (inactive) | 93.6% | 65.4% | -2.86% (inactive) | 1.11% (inactive) |
| COc1cc(C(=O)N2CCN(C(=O)CC(C)C)CC2)cc(OC)c1OC | 93.5% | 106% (inactive) | 93.5% (inactive) | 101% (inactive) | 91.3% (inactive) | -6.59% (inactive) | 97.9% | 91.3% | 2.63% (inactive) | 13.2% (inactive) |
| CCOC(=O)c1[nH]c2ccccc2c1NC(=O)C(C)(C)C | 102% | 96% (inactive) | 102% (inactive) | 80.6% (inactive) | 96.6% (inactive) | 2.35% (inactive) | 94.2% | 96.6% | -5.33% (inactive) | 1.67% (inactive) |
| Cc1cc(C(=O)NCc2cccnc2)n(-c2ccccc2)n1 | 93.5% | 97% (inactive) | 93.5% (inactive) | 102% (inactive) | 107% (inactive) | 14.4% (inactive) | 92.9% | 107% | -0.93% (inactive) | -6.07% (inactive) |
| CN(C)S(=O)(=O)Nc1ccc(Br)cc1F | 108% | 82.5% (inactive) | 108% (inactive) | 86.9% (inactive) | 102% (inactive) | 13.6% (inactive) | 88.5% | 102% | -5.2% (inactive) | -8.1% (inactive) |
| Cc1cc(C(=O)CSc2nnc(-c3ccco3)o2)c(C)n1CC1COc2ccccc2O1 (stereo not given) | 91.5% | 94% (inactive) | 91.5% (inactive) | 74.3% (inactive) | 89% (inactive) | -9.8% (inactive) | 98.8% | 89% | -2.67% (inactive) | -9.52% (inactive) |
| COC(=O)c1ccccc1NC(=O)C1CCCCC1C(=O)O (stereo not given) | 103% | 116% (inactive) | 103% (inactive) | 91% (inactive) | 90.3% (inactive) | -1.56% (inactive) | 91.8% | 90.3% | -2.93% (inactive) | -9.52% (inactive) |
| Cc1nc2nc(Cc3ccccc3)[nH]n2c(=O)c1Cc1ccccc1 | 117% | 104% (inactive) | 117% (inactive) | 96.6% (inactive) | 96.2% (inactive) | 8.81% (inactive) | 87.4% | 96.2% | -0.53% (inactive) | 1.64% (inactive) |
| Cc1cccc(N2CCN(C(=O)Cn3ccc4ccccc4c3=O)CC2)c1C | 90.5% | 81% (inactive) | 90.5% (inactive) | 94.1% (inactive) | 95% (inactive) | -1.24% (inactive) | 96.2% | 95% | -4.34% (inactive) | -2.91% (inactive) |
| C=CCOC(=O)C1=C(C)OC(N)=C(C#N)C1c1ccc2c(c1)OCO2 (stereo not given) | 107% | 90.5% (inactive) | 107% (inactive) | 98.2% (inactive) | 94.5% (inactive) | 7.53% (inactive) | 86.9% | 94.5% | -4.32% (inactive) | -4.44% (inactive) |
| CCOC(=O)C1CCN(C(=O)c2ccc(Cl)c(Cl)c2)CC1 | 75.5% | 105% (inactive) | 75.5% (inactive) | 94.3% (inactive) | 102% (inactive) | 5.88% (inactive) | 96.3% | 102% | 3.65% (inactive) | -2.3% (inactive) |
| O=C(CS(=O)(=O)Cc1ccccc1)N1CCc2ccccc2C1 | 94.5% | 94.5% (inactive) | 94.5% (inactive) | 86.4% (inactive) | 101% (inactive) | 11.5% (inactive) | 89.4% | 101% | -5.6% (inactive) | -1.61% (inactive) |
| COc1cccc(Cn2c(OCC3CCCO3)nc3c2c(=O)n(C)c(=O)n3C)c1 (stereo not given) | 86.5% | 86% (inactive) | 86.5% (inactive) | 104% (inactive) | 101% (inactive) | -0.075% (inactive) | 101% | 101% | -2.11% (inactive) | 3.77% (inactive) |
| O=C(c1cccs1)N1CCN=C1SCc1ccccc1 | 120% | 74.5% (inactive) | 120% (inactive) | 60.8% (inactive) | 90.4% (inactive) | 6.13% (inactive) | 84.2% | 90.4% | 3.51% (inactive) | -0.66% (inactive) |
| COC(=O)C(O)(CC(=O)c1ccc(OC)cc1)C(F)(F)F (stereo not given) | 100% | 98% (inactive) | 100% (inactive) | 91.5% (inactive) | 95.9% (inactive) | 0.63% (inactive) | 95.3% | 95.9% | -1.33% (inactive) | -5% (inactive) |
| CN(C)c1cccc2c(S(=O)(=O)Nc3ccccn3)cccc12 | 96.5% | 95.5% (inactive) | 96.5% (inactive) | 109% (inactive) | 101% (inactive) | 2.54% (inactive) | 98.7% | 101% | -6.8% (inactive) | 1.43% (inactive) |
| CCCn1c(O)c(CN2CCCC(C)C2)c(C)c(C#N)c1=O (stereo not given) | 102% | 87.5% (inactive) | 102% (inactive) | 86.8% (inactive) | 107% (inactive) | 15.3% (inactive) | 92.2% | 107% | -5.87% (inactive) | 5.32% (inactive) |
| COC(=O)C(C)C1Sc2ccccc2NC1=O (stereo not given) | 121% | 100% (inactive) | 121% (inactive) | 119% (inactive) | 93.9% (inactive) | 12.1% (inactive) | 81.8% | 93.9% | -7.7% (inactive) | 2.83% (inactive) |
| COc1ccc(-c2noc(-c3ccccc3C(=O)NCc3ccco3)n2)cc1 | 93% | 104% (inactive) | 93% (inactive) | 107% (inactive) | 82.8% (inactive) | -12.1% (inactive) | 94.9% | 82.8% | -3.12% (inactive) | -5.24% (inactive) |
| COc1ccc(C(=O)Nn2c(C3CCC3)nc3ccccc3c2=O)c(OC)c1 | 93.5% | 97% (inactive) | 93.5% (inactive) | 85.8% (inactive) | 111% (inactive) | 30% (inactive) | 80.7% | 111% | -1.56% (inactive) | 1.9% (inactive) |
| CC(C(=O)N1CCCCC1)n1sc2ccccc2c1=O (stereo not given) | 119% | 102% (inactive) | 119% (inactive) | 88% (inactive) | 87.4% (inactive) | 3.18% (inactive) | 84.3% | 87.4% | -1.71% (inactive) | 11.4% (inactive) |
| Cc1nc2sc(C#N)c(N)c2c2c1CCCC2 | 95.5% | 78.5% (inactive) | 95.5% (inactive) | 85.7% (inactive) | 102% (inactive) | -6% (inactive) | 108% | 102% | -1.97% (inactive) | 4.36% (inactive) |
| O=C(CSc1nc2ccsc2c(=O)n1NC(=O)c1ccccc1)Nc1nccs1 | 105% | 86.5% (inactive) | 105% (inactive) | 96.9% (inactive) | 100% (inactive) | 2.06% (inactive) | 98% | 100% | -4.74% (inactive) | -2.83% (inactive) |
